ChEMBL document CHEMBL1129989, “Minor structural differences in Boc-CCK-4 derivatives dictate affinity and selectivity for CCK-A and CCK-B receptors” (J Med Chem, 1997)
*1 amine or outer side, *2 acyl side, *3 side chain or, on linkers, in order; H or OH if unused. Where a SMILES comes first, the peptide text is derived from it. Side-chain parts run from the residue outwards. The star is where a group is joined. NH(4-MeO-phenyl) = COc1ccc(N*)cc1; pNA = O=[N+]([O-])c1ccc(N*)cc1; X2 = O=[N+]([O-])c1cccc(N*)c1; NH(3-MeOPh) = COc1cccc(N*)c1; 3Abz = Nc1cccc(C(=O)O)c1; 4Abz = Nc1ccc(C(=O)O)cc1; X1 = CC(=O)c1ccc(N*)cc1; 2Abz = Nc1ccccc1C(=O)O; Boc = CC(C)(C)OC(=O)*; CO = O=C([*:1])[*:2]

Experiments:
Cavia porcellus [1] = organism: Cavia porcellus; assay: Relative affinity for type B (cortex) over type A (pancreatic) cholecystokinin receptors
Summary of the method: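 Selectivity ratio is IC50 in cortex divided by IC50 in pancreas. Both IC50s come from displacement of specific [125I]Bolton–Hunter CCK-8 binding, each determination run in duplicate.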

[2] = molecular target: Cholecystokinin type B receptor (Cavia porcellus); assay: Displacement of [125I]- BH-CCK-8 from Cholecystokinin type B receptor of guinea pig cortex
[3] = molecular target: T1, Cholecystokinin receptor type A (Cavia porcellus, UniProt Q63931); assay: Displacement of [125I]- BH-CCK-8 from Cholecystokinin type A receptor of guinea pig pancreas
T1 sequence (Q63931 whole entry): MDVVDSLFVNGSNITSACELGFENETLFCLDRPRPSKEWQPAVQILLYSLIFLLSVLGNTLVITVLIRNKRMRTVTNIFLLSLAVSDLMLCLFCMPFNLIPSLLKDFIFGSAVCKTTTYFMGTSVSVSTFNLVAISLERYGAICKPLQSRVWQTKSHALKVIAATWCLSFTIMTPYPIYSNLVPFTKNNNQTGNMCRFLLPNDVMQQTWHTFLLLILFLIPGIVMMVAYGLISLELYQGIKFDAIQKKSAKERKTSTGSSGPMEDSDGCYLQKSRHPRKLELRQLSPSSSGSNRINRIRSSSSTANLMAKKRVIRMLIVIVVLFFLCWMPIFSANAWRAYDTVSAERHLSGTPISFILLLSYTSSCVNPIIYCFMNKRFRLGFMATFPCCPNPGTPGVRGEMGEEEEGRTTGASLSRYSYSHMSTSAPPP
Summary of the method: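 Competition binding in pancreas and cortex tissue membranes with [125I]Bolton–Hunter CCK-8 as radioligand. […] Values are means ± SE over several determinations, each run in duplicate with <5% sample variability.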

Cavia porcellus [4] = organism: Cavia porcellus; assay: Concentration that stimulated amylase release in guinea pig pancreatic acini relative to CCK-8; assay type: functional
Cavia porcellus [5] = organism: Cavia porcellus; assay: The maximal response elicited by the compound (concentration of 100 uM) relative to the maximal response elicited by CCK-8 (1 uM) in the PI hydrolysis assay; assay type: functional
NCI-H345 [6] = assay: Concentration that produced 50% of the maximal response in intracellular calcium mobilization in the NCI-H345 cells.; assay type: functional, cell-based; settings: Homo sapiens
Summary of the method: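 NCI-H345 cells carry the CCK-B/gastrin receptor. Intracellular calcium mobilization was read by indo-1 fluorescence. […] Values are means ± SE of several determinations.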

NCI-H345 [7] = assay: The maximal response elicited by the compound (concentration of 10 uM) relative to the maximal response elicited by CCK-8; assay type: functional, Homo sapiens
NCI-H345 [8] = assay: The maximal response elicited by the compound (concentration of 1 uM) relative to the maximal response elicited by CCK-8; assay type: functional, Homo sapiens

SMILES | C/P (Cavia porcellus [1]) | IC50 [2] | IC50 [3] | EC50 (NCI-H345 [6]) | EC50 (Cavia porcellus [4]) | Max response (Cavia porcellus [5]) | Max response (NCI-H345 [7]) | Max response (NCI-H345 [8])
COC(=O)c1ccccc1NC(=O)NCCCC[C@H](NC(=O)[C@H](Cc1c[nH]c2ccccc12)NC(=O)OC(C)(C)C)C(=O)N[C@@H](CC(=O)O)C(=O)N[C@@H](Cc1ccccc1)C(N)=O (Boc-WK([CO-2Abz-OMe])DF-NH2) | 91 | 3.1 µM |  |  |  |  |  | 
COC(=O)c1ccc(NC(=O)NCCCC[C@H](NC(=O)[C@H](Cc2c[nH]c3ccccc23)NC(=O)OC(C)(C)C)C(=O)N[C@@H](CC(=O)O)C(=O)N[C@@H](Cc2ccccc2)C(N)=O)cc1 (Boc-WK([CO-4Abz-OMe])DF-NH2) |  |  | 71 nM |  |  |  |  | 
CC(=O)c1ccc(NC(=O)NCCCC[C@H](NC(=O)[C@H](Cc2c[nH]c3ccccc23)NC(=O)OC(C)(C)C)C(=O)N[C@@H](CC(=O)O)C(=O)N[C@@H](Cc2ccccc2)C(N)=O)cc1 (Boc-WK([CO-X1])DF-NH2) | 0.26 |  | 46 nM | 120 nM | 85 nM | 80% | 91% | 
CC(C)(C)OC(=O)N[C@@H](Cc1c[nH]c2ccccc12)C(=O)N[C@@H](CCCCNC(=O)Nc1ccc([N+](=O)[O-])cc1)C(=O)N[C@@H](CC(=O)O)C(=O)N[C@@H](Cc1ccccc1)C(N)=O (Boc-WK([CO-pNA])DF-NH2) | 0.75 |  | 41 nM | 47 nM | 39 nM | 74% |  | 94%

The remaining molecules from weak to strong by IC50 [3], led by results:

C/P (Cavia porcellus [1]) | IC50 [2] | IC50 [3] | EC50 (NCI-H345 [6]) | SMILES | EC50 (Cavia porcellus [4]) | Max response (Cavia porcellus [5]) | Max response (NCI-H345 [7]) | Max response (NCI-H345 [8])
67 |  | 15 nM |  | COC(=O)c1cccc(NC(=O)NCCCC[C@H](NC(=O)[C@H](Cc2c[nH]c3ccccc23)NC(=O)OC(C)(C)C)C(=O)N[C@@H](CC(=O)O)C(=O)N[C@@H](Cc2ccccc2)C(N)=O)c1 (Boc-WK([CO-3Abz-OMe])DF-NH2) |  |  |  | 
50 |  | 14 nM |  | COc1ccc(NC(=O)NCCCC[C@H](NC(=O)[C@H](Cc2c[nH]c3ccccc23)NC(=O)OC(C)(C)C)C(=O)N[C@@H](CC(=O)O)C(=O)N[C@@H](Cc2ccccc2)C(N)=O)cc1 (Boc-WK([CO-NH(4-MeO-phenyl)])DF-NH2) |  |  |  | 
150 |  | 9.4 nM |  | COc1cccc(NC(=O)NCCCC[C@H](NC(=O)[C@H](Cc2c[nH]c3ccccc23)NC(=O)OC(C)(C)C)C(=O)N[C@@H](CC(=O)O)C(=O)N[C@@H](Cc2ccccc2)C(N)=O)c1 (Boc-WK([CO-NH(3-MeOPh)])DF-NH2) |  |  |  | 
210 |  | 5.8 nM |  | CC(C)(C)OC(=O)N[C@@H](Cc1c[nH]c2ccccc12)C(=O)N[C@@H](CCCCNC(=O)Nc1cccc([N+](=O)[O-])c1)C(=O)N[C@@H](CC(=O)O)C(=O)N[C@@H](Cc1ccccc1)C(N)=O (Boc-WK([CO-X2])DF-NH2) |  |  |  | 
